According to ChEMBL document CHEMBL1629477, “Efficient synthesis of 6-(hetero)arylthieno[3,2-b]pyridines by Suzuki-Miyaura coupling. Evaluation of growth inhibition on human tumor cell lines, SARs and effects on the cell cycle” (2010):

Columns and labels:
Format in all cases: functional
A-375 = experiment: Growth inhibition of human A375 cells after 48 hrs by sulforhodamine B assay; conditions: A-375, 48 h
Procedure, shortened: (§1)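 Cells kept adherent in RPMI-1640 with 5% heat-inactivated FBS, 2 mM glutamine and penicillin/streptomycin at 37 °C, 5% CO₂. Seeded at 1.5 × 10⁵ cells/mL (MCF-7) or 0.75 × 10⁵ cells/mL (A375-C5, NCI-H460), then grown 24 h. Exposed 48 h to five serial dilutions from up to 150 µM, DMSO ≤0.25%. SRB stain, absorbance 492 nm. GI₅₀ is 50% net growth inhibition; three experiments in duplicate; doxorubicin positive control.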

NCI-H460 [1] = experiment: Growth inhibition of human NCI-H460 cells after 48 hrs by sulforhodamine B assay; conditions: NCI-H460, 48 h; procedure, shortened: as §1
MCF7 = experiment: Growth inhibition of human MCF7 cells after 48 hrs by sulforhodamine B assay; conditions: MCF7, 48 h; procedure, shortened: as §1
NCI-H460 [2] = experiment: Cell cycle arrest in human NCI-H460 cells assessed as accumulation at G1 phase after 48 hrs by flow cytometry
Procedure, shortened: (§2)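 NCI-H460 cells plated at 0.75 × 10⁵ cells/mL, then exposed 48 h to GI₅₀ or 2 × GI₅₀ concentrations (from the SRB assay). Controls were medium only (blank) and DMSO solvent. Cells were harvested, fixed in 70% ethanol and resuspended in PBS. G1/G0, S and G2/M fractions were read by flow cytometry. Three independent experiments in duplicate, mean ± SD.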

NCI-H460 [3] = experiment: Cell cycle arrest in human NCI-H460 cells assessed as accumulation at G2/M phase after 48 hrs by flow cytometry; procedure, shortened: as §2

SMILES | GI50 (A-375) | GI50 (NCI-H460 [1]) | GI50 (MCF7) | Activity (NCI-H460 [2]) | Activity (NCI-H460 [3])
COC(=O)c1sc2cc(-c3cnc4ccccc4c3)cnc2c1N | 9.1 µM | 9.5 µM | 9.8 µM |  | 
COC(=O)c1sc2cc(-c3ccc(-c4cccs4)s3)cnc2c1N | > 75 µM | 0.7 µM | 1 µM | 15% | 
COC(=O)c1sc2cc(-c3ccoc3)cnc2c1N | > 120 µM | > 120 µM | > 120 µM |  | 
COC(=O)c1sc2cc(-c3ccc(C#N)cc3)cnc2c1N | > 75 µM | > 75 µM | > 75 µM |  | 
COC(=O)c1sc2cc(-c3ccccc3N)cnc2c1N | 2.5 µM | 3.8 µM | 4.2 µM |  | 12%
COC(=O)c1sc2cc(-c3ccc4ncccc4c3)cnc2c1N | > 150 µM | > 150 µM | > 150 µM |  | 
COC(=O)c1sc2cc(-c3ccc4c(ccn4C)c3)cnc2c1N | 21.2 µM | 20.3 µM | 23 µM |  | 
COC(=O)c1sc2cc(-c3cnc(OC)nc3OC)cnc2c1N | > 75 µM | > 75 µM | > 75 µM |  | 
COC(=O)c1sc2cc(-c3ccc(OC)nc3)cnc2c1N | > 37.5 µM | > 37.5 µM | > 37.5 µM |  | 
COC(=O)c1sc2cc(-c3cnn(C)c3)cnc2c1N | > 150 µM | > 150 µM | > 150 µM |  | 
COC(=O)c1sc2cc(-c3ccc(OC)cc3)cnc2c1N | > 150 µM | > 150 µM | > 150 µM |  | 
COC(=O)c1sc2cc(-c3cc(OC)cc(OC)c3)cnc2c1N | 82 µM | 31.8 µM | 56.6 µM |  | 
COC(=O)c1sc2cc(-c3cccc(N)c3)cnc2c1N | > 150 µM | > 150 µM | > 150 µM |  | 
COC(=O)c1sc2cc(-c3ccc(N)cc3)cnc2c1N | 80.8 µM | 37.1 µM | 108 µM |  | 
COC(=O)c1sc2cc(-c3ccsc3)cnc2c1N | 12.1 µM | 12.4 µM | 12.7 µM |  | 
COC(=O)c1sc2cc(-c3cccnc3)cnc2c1N | > 112 µM | > 112 µM | > 112 µM |  | 
COC(=O)c1sc2cc(-c3cccs3)cnc2c1N | > 150 µM | 18 µM | 26.9 µM |  | 
COC(=O)c1sc2cc(-c3ccc(C(C)=O)cc3)cnc2c1N | > 150 µM | > 150 µM | > 150 µM |  | 
COC(=O)c1sc2cc(-c3cncc4ccccc34)cnc2c1N | 10.1 µM | 7.7 µM | 10.7 µM |  | 
COC(=O)c1sc2cc(-c3ccc(C(F)(F)F)cc3)cnc2c1N | > 150 µM | > 150 µM | > 150 µM |  | 
COC(=O)c1sc2cc(-c3ccc4ccccc4c3)cnc2c1N | 95.6 µM | 43.5 µM | 50.9 µM |  | 
